# Reference: ChEMBL document CHEMBL3421533, “The Discovery of Orally Bioavailable Tyrosine Threonine Kinase (TTK) Inhibitors: 3-(4-(heterocyclyl)phenyl)-1H-indazole-5-carboxamides as Anticancer Agents” (J Med Chem, 2015)
# Tested on: not listed separately
# Assay: Cmax in athymic CD1 nude mouse at 10 mg/kg, po by LC-MS/MS analysis
# Assay type: ADME, organism-based
# Parameters: dose 10 mg/kg, route oral
# Conditions: athymic CD1 nude, in vivo
row,Structure (SMILES),Cmax
1,O=C(N[C@H](c1ncccn1)C1CCCC1)c1ccc2[nH]nc(-c3ccc(N4[C@H]5CC[C@H]4CC(O)C5)cc3)c2c1 (some centres undefined),750 ng/mL
2,O=C(N[C@H](CC1CC1)c1ccccn1)c1ccc2[nH]nc(-c3ccc(N4[C@H]5CC[C@H]4CC(O)C5)cc3)c2c1 (some centres undefined),1200 ng/mL

# Tested on: not listed separately
# Assay: Half life in Sprague-Dawley rat at 1 mg/kg, iv by LC-MS/MS analysis
# Assay type: ADME, organism-based
# Parameters: dose 1 mg/kg, route intravenous
# Conditions: in vivo
row,Structure (SMILES),half-life
1,O=C(N[C@H](c1ncccn1)C1CCCC1)c1ccc2[nH]nc(-c3ccc(N4[C@H]5CC[C@H]4CC(O)C5)cc3)c2c1 (some centres undefined),43.8 min
2,O=C(N[C@H](CC1CC1)c1ccccn1)c1ccc2[nH]nc(-c3ccc(N4[C@H]5CC[C@H]4CC(O)C5)cc3)c2c1 (some centres undefined),22.8 min

# Tested on: MDA-MB-468
# Assay: Cytotoxicity against human MDA-MB-468 cells after 5 days by sulforhodamine B assay
# Assay type: functional
# Conditions: Homo sapiens, MDA-MB-468, 120 h
# Outline: (§1)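 Cancer lines were seeded at 800–6000 cells per well according to growth rate, 24 h before compound overlay. After culture, cells were fixed in situ and stained with sulforhodamine B. GI50 values were derived by curve fitting.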
row,Structure (SMILES),GI50
1,O=C(N[C@H](c1ncccn1)C1CCCC1)c1ccc2[nH]nc(-c3ccc(N4[C@H]5CC[C@H]4CC(O)C5)cc3)c2c1 (some centres undefined),14 nM
2,O=C(N[C@H](CC1CC1)c1ccccn1)c1ccc2[nH]nc(-c3ccc(N4[C@H]5CC[C@H]4CC(O)C5)cc3)c2c1 (some centres undefined),27 nM

# Organism: Homo sapiens
# Assay: Selectivity ratio of IC50 for AURKB/INCENP (unknown origin) to IC50 for amino terminal GST-fused full length human TTK
# Conditions: not given
row,Ratio IC50,Structure (SMILES)
1,> 100,O=C(N[C@H](CC1CC1)c1ccccn1)c1ccc2[nH]nc(-c3ccc(N4[C@H]5CC[C@H]4CC(O)C5)cc3)c2c1 (some centres undefined)

# Tested on: not listed separately
# Assay: Half life in rat liver microsomes at 1 uM by LC-MS analysis
# Assay type: ADME
# Conditions: liver microsomes
row,Structure (SMILES),half-life at 1 µM
1,O=C(N[C@H](c1ncccn1)C1CCCC1)c1ccc2[nH]nc(-c3ccc(N4[C@H]5CC[C@H]4CC(O)C5)cc3)c2c1 (some centres undefined),> 60 min
2,O=C(N[C@H](CC1CC1)c1ccccn1)c1ccc2[nH]nc(-c3ccc(N4[C@H]5CC[C@H]4CC(O)C5)cc3)c2c1 (some centres undefined),> 60 min

# Tested on: not listed separately
# Assay: AUCinfinity in Sprague-Dawley rat at 1 mg/kg, iv by LC-MS/MS analysis
# Assay type: ADME, organism-based
# Parameters: time infinity, dose 1 mg/kg, route intravenous
# Conditions: plasma
row,Structure (SMILES),AUC(0-inf)
1,O=C(N[C@H](c1ncccn1)C1CCCC1)c1ccc2[nH]nc(-c3ccc(N4[C@H]5CC[C@H]4CC(O)C5)cc3)c2c1 (some centres undefined),130 ng·h/mL
2,O=C(N[C@H](CC1CC1)c1ccccn1)c1ccc2[nH]nc(-c3ccc(N4[C@H]5CC[C@H]4CC(O)C5)cc3)c2c1 (some centres undefined),290 ng·h/mL

# Molecular target: Aurora kinase B/Inner centromere protein (Homo sapiens, UniProt Q96GD4)
# Assay: Inhibition of AURKB/INCENP (unknown origin) preincubated for 15 mins prior to ATP addition by FRET-based homogenous assay
# Assay type: protein-complex assay
# Conditions: not given
# Outline: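 The enzyme was AURKB/INCENP in a FRET-based homogeneous assay run to kit specifications, with ATP at 128 μM. […] Each IC50 came from a single determination, reported with its standard fitting error.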
# Aurora kinase B/Inner centromere protein, sequence (Q96GD4 whole entry): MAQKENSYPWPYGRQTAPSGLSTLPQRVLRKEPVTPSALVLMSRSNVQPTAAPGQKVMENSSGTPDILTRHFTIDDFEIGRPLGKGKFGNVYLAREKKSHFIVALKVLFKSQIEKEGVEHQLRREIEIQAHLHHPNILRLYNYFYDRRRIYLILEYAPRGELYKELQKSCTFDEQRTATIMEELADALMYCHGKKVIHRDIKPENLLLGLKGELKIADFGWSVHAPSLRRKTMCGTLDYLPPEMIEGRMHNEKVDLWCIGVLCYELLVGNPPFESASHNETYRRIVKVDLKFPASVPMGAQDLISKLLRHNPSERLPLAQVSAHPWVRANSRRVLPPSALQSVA
# Aurora kinase B/Inner centromere protein, sequence (Q9NQS7 whole entry, further chain): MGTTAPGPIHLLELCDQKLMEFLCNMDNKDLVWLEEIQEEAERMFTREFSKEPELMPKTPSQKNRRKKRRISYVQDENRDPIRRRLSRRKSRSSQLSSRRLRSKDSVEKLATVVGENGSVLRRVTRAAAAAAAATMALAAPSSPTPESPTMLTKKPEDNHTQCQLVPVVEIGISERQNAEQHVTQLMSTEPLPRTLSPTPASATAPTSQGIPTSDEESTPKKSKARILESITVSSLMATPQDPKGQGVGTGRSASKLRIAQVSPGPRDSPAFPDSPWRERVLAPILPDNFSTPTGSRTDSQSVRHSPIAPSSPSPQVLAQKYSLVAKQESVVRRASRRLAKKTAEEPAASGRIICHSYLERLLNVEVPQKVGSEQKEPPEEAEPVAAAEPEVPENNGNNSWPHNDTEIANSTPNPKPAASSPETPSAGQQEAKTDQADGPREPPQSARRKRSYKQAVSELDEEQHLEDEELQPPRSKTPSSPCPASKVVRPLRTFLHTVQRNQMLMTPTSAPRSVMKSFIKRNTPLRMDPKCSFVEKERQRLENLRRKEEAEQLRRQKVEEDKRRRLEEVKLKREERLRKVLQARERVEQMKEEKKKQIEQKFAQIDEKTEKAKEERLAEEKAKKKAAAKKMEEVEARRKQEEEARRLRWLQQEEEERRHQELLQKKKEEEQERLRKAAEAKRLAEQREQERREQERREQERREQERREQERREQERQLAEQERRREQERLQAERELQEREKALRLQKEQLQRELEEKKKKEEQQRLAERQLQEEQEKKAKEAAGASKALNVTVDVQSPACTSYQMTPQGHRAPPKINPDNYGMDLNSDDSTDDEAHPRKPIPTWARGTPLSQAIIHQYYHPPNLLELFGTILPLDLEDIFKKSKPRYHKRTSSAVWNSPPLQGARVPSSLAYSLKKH
row,Structure (SMILES),IC50
1,O=C(N[C@H](c1ncccn1)C1CCCC1)c1ccc2[nH]nc(-c3ccc(N4[C@H]5CC[C@H]4CC(O)C5)cc3)c2c1 (some centres undefined),620 nM
2,O=C(N[C@H](CC1CC1)c1ccccn1)c1ccc2[nH]nc(-c3ccc(N4[C@H]5CC[C@H]4CC(O)C5)cc3)c2c1 (some centres undefined),1200 nM

# Tested on: not listed separately
# Assay: Cytotoxicity against human HCT116 cells after 5 days by sulforhodamine B assay
# Assay type: functional, HCT-116
# Conditions: Homo sapiens, HCT-116, 120 h
# Outline: as §1
row,Structure (SMILES),GI50
1,O=C(N[C@H](c1ncccn1)C1CCCC1)c1ccc2[nH]nc(-c3ccc(N4[C@H]5CC[C@H]4CC(O)C5)cc3)c2c1 (some centres undefined),1 nM
2,O=C(N[C@H](CC1CC1)c1ccccn1)c1ccc2[nH]nc(-c3ccc(N4[C@H]5CC[C@H]4CC(O)C5)cc3)c2c1 (some centres undefined),16 nM

# Molecular target: T1, Dual specificity protein kinase TTK (Homo sapiens, UniProt P33981)
# T1 sequence (P33981 whole entry): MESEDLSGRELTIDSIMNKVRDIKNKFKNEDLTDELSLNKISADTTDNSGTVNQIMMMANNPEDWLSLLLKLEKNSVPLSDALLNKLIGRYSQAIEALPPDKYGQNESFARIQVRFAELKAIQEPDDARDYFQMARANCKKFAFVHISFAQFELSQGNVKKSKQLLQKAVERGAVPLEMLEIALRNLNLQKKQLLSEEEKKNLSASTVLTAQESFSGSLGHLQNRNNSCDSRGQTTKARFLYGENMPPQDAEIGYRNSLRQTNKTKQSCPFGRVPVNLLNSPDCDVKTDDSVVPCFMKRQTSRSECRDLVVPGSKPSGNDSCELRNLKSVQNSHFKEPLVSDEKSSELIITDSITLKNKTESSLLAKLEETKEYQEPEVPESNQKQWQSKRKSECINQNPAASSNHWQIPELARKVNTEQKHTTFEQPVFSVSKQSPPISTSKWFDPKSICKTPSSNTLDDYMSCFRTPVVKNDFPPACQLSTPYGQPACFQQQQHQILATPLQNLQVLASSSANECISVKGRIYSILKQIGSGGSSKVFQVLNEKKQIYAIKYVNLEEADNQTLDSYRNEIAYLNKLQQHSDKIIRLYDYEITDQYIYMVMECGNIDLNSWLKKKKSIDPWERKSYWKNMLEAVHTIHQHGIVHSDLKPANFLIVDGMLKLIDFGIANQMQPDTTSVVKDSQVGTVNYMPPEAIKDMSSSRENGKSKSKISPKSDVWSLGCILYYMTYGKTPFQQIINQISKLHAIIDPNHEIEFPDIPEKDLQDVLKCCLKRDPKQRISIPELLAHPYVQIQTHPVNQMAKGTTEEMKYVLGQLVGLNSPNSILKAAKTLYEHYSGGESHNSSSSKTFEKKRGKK
# Assay: Inhibition of amino terminal GST-fused full length human TTK using His6-SUMO-TTK-N as substrate preincubated for 15 mins prior to ATP addition by indirect ELISA detection system
# Conditions: not given
row,Structure (SMILES),IC50
1,O=C(N[C@H](c1ncccn1)C1CCCC1)c1ccc2[nH]nc(-c3ccc(N4[C@H]5CC[C@H]4CC(O)C5)cc3)c2c1 (some centres undefined),1.1 nM
2,O=C(N[C@H](CC1CC1)c1ccccn1)c1ccc2[nH]nc(-c3ccc(N4[C@H]5CC[C@H]4CC(O)C5)cc3)c2c1 (some centres undefined),1.5 nM

# Molecular target: Cytochrome P450 3A4 (Homo sapiens, UniProt P08684)
# Assay: Inhibition of human CYP3A4 using BFC as substrate preincubated for 10 mins followed by enzyme/substrate addition measured after 30 mins by fluorescence assay
# Assay type: ADME
# Conditions: not given
# Cytochrome P450 3A4, sequence (P08684 whole entry): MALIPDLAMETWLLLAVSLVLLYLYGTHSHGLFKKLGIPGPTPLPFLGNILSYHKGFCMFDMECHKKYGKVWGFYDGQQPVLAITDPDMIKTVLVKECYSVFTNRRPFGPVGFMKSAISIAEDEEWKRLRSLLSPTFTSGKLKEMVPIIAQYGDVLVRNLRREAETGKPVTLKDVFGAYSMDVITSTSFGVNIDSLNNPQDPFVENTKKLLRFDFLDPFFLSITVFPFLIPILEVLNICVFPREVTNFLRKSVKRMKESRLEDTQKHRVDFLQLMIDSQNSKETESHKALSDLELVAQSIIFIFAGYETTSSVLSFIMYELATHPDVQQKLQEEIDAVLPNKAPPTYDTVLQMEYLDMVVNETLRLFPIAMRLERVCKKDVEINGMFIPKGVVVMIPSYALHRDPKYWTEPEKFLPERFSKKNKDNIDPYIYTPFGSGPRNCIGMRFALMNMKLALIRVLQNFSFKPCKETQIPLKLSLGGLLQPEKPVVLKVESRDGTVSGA
row,IC50,Structure (SMILES)
1,1300 nM,O=C(N[C@H](CC1CC1)c1ccccn1)c1ccc2[nH]nc(-c3ccc(N4[C@H]5CC[C@H]4CC(O)C5)cc3)c2c1 (some centres undefined)

# Tested on: not listed separately
# Assay: Clearance in Sprague-Dawley rat at 1 mg/kg, iv by LC-MS/MS analysis
# Assay type: ADME, organism-based
# Parameters: dose 1 mg/kg, route intravenous
# Conditions: in vivo
row,Structure (SMILES),clearance
1,O=C(N[C@H](c1ncccn1)C1CCCC1)c1ccc2[nH]nc(-c3ccc(N4[C@H]5CC[C@H]4CC(O)C5)cc3)c2c1 (some centres undefined),125 mL/min/kg
2,O=C(N[C@H](CC1CC1)c1ccccn1)c1ccc2[nH]nc(-c3ccc(N4[C@H]5CC[C@H]4CC(O)C5)cc3)c2c1 (some centres undefined),57 mL/min/kg

# Tested on: not listed separately
# Assay: Oral bioavailability in Sprague-Dawley rat at 5 mg/kg by LC-MS/MS analysis
# Assay type: ADME, organism-based
# Conditions: in vivo
row,Structure (SMILES),bioavailability
1,O=C(N[C@H](c1ncccn1)C1CCCC1)c1ccc2[nH]nc(-c3ccc(N4[C@H]5CC[C@H]4CC(O)C5)cc3)c2c1 (some centres undefined),21%
2,O=C(N[C@H](CC1CC1)c1ccccn1)c1ccc2[nH]nc(-c3ccc(N4[C@H]5CC[C@H]4CC(O)C5)cc3)c2c1 (some centres undefined),19%

# Tested on: not listed separately
# Assay: AUCinfinity in athymic CD1 nude mouse at 10 mg/kg, po by LC-MS/MS analysis
# Assay type: ADME, organism-based, Plasma
# Parameters: time infinity, dose 10 mg/kg, route oral
# Conditions: athymic CD1 nude, plasma
row,Structure (SMILES),AUC(0-inf)
1,O=C(N[C@H](c1ncccn1)C1CCCC1)c1ccc2[nH]nc(-c3ccc(N4[C@H]5CC[C@H]4CC(O)C5)cc3)c2c1 (some centres undefined),970 ng·h/mL
2,O=C(N[C@H](CC1CC1)c1ccccn1)c1ccc2[nH]nc(-c3ccc(N4[C@H]5CC[C@H]4CC(O)C5)cc3)c2c1 (some centres undefined),1900 ng·h/mL

# Tested on: not listed separately
# Assay: Cytotoxicity against human OVCAR3 cells after 5 days by sulforhodamine B assay
# Assay type: functional, OVCAR-3
# Conditions: Homo sapiens, OVCAR-3, 120 h
row,Structure (SMILES),GI50
1,O=C(N[C@H](c1ncccn1)C1CCCC1)c1ccc2[nH]nc(-c3ccc(N4[C@H]5CC[C@H]4CC(O)C5)cc3)c2c1 (some centres undefined),20 nM

# Tested on: not listed separately
# Assay: Half life in mouse liver microsomes at 1 uM by LC-MS analysis
# Assay type: ADME
# Conditions: liver microsomes
row,Structure (SMILES),half-life at 1 µM
1,O=C(N[C@H](c1ncccn1)C1CCCC1)c1ccc2[nH]nc(-c3ccc(N4[C@H]5CC[C@H]4CC(O)C5)cc3)c2c1 (some centres undefined),> 60 min
2,O=C(N[C@H](CC1CC1)c1ccccn1)c1ccc2[nH]nc(-c3ccc(N4[C@H]5CC[C@H]4CC(O)C5)cc3)c2c1 (some centres undefined),> 60 min

# Tested on: not listed separately
# Assay: AUCinfinity in Sprague-Dawley rat at 5 mg/kg, po by LC-MS/MS analysis
# Assay type: ADME, organism-based
# Parameters: time infinity, dose 5 mg/kg, route oral
# Conditions: plasma
row,Structure (SMILES),AUC(0-inf)
1,O=C(N[C@H](c1ncccn1)C1CCCC1)c1ccc2[nH]nc(-c3ccc(N4[C@H]5CC[C@H]4CC(O)C5)cc3)c2c1 (some centres undefined),140 ng·h/mL
2,O=C(N[C@H](CC1CC1)c1ccccn1)c1ccc2[nH]nc(-c3ccc(N4[C@H]5CC[C@H]4CC(O)C5)cc3)c2c1 (some centres undefined),270 ng·h/mL
